A selection: hits, their analogues and other compounds. The true share with any hit is near 2.3%.
TRPC4 PAM: allosteric potentiators of mouse TRPC4 channel; Q9QUQ5; HEK293 TRPC4beta/mu-opioid, DAMGO EC20, Fluo-4 Ca2+ flux; active compounds read high; B-score at 10 µM; 0.42% of 310,000 active;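 active = B-score of calcium response area above 5 SD of library B-scores, with initial fluorescence ratio within 5 SD of library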;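 also: B-score of integrated fluorescence ratio over time as area under calcium response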
TRPC6 inh: inhibitors of mouse TRPC6 channel; Q61143; HEK293-TRPC6, membrane potential dye, ACh-evoked depolarization; active compounds read low; B-score at 10 µM; 1.1% of 310,000 active;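 active = B-score under library mean minus 3 SD, initial fluorescence not abnormally high, positive integrated signal ratio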;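 also: B-score derived from integrated fluorescence ratio over the kinetic read; more negative B-score means stronger inhibition of depolarization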
Target sequence (Q61143 whole entry, looked up): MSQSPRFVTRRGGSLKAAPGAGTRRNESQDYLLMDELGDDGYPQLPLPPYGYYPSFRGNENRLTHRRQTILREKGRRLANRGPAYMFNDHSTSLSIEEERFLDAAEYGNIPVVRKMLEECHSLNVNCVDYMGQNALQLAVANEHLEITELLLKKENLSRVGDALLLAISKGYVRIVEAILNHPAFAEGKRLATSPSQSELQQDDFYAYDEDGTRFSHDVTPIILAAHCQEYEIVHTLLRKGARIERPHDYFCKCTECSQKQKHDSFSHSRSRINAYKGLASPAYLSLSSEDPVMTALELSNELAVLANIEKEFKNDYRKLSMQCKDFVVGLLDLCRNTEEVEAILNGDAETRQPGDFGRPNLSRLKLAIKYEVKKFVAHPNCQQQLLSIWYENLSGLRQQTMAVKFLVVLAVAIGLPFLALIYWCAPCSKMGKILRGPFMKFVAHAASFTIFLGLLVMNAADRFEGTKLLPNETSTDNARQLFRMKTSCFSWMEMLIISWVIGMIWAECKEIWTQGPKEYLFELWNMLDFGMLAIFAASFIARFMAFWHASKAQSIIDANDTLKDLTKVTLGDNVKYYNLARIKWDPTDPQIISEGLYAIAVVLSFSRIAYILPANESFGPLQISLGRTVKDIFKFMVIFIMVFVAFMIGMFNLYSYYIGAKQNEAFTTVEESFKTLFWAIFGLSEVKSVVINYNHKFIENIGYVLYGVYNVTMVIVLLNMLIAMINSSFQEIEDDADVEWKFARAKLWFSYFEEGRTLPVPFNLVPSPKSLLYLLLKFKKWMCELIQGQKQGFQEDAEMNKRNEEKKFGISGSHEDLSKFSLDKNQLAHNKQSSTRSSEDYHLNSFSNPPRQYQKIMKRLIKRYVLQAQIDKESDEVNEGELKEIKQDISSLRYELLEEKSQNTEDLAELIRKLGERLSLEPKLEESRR
TRPC4 inh: TRPC4 (mouse) channel inhibition; Q9QUQ5; HEK293 TRPC4beta/mu-opioid, DAMGO-evoked Fluo4 calcium flux; active compounds read low; B-score at 10 µM; 0.39% of 300,000 active;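 active = B-score over 3 SD under the library average, no early fluorescence shift, positive overall ratio signal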
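Material: HEK293 cells with stable TRPC4beta plus mu-opioid receptor expression; probe or stimulus: DAMGO in two steps, submaximal then maximal; technique: Fluo4 calcium fluorescence by kinetic imaging, 5 s 1 Hz baseline; measure: integrated fluorescence ratio relative to baseline, converted to per-well B score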
TRPC4 act: activators of mouse TRPC4 channel; AID 2237; 0.49% of 310,000 active; HEK293 TRPC4beta/mu-opioid, Fluo4 calcium fluorescence; active compounds read high; Q9QUQ5; B-score at 10 µM;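 active = B-score above 5 SD of library B-scores, and initial fluorescence ratio not above library mean plus 5 SD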;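 also: positive B-score marks a calcium rise read as TRPC4 activation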
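Material: TRPC4beta and mu-opioid receptor HEK293 stable cells | Incubation: 45 min room-temperature Fluo4 loading, 110 s read | Detection: Kinetic Fluo4 calcium fluorescence | Measure: Integrated baseline-normalised fluorescence ratio, converted to per-well B score | Benchmarks: Low control buffer alone, high control maximal DAMGO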
TRPC6 activator: mouse TRPC6 channel activation. Q61143. HEK293-TRPC6 membrane potential dye fluorescence; active compounds read high. B-score at 10 µM. 0.13% of 310,000 active. AID 2550;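 active = B-score of the integrated fluorescence ratio above library mean plus 3 SD, and starting fluorescence ratio within library mean plus 5 SD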;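 also: higher score means more depolarization so channel activation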
TRPC4 sel inh 2: second selectivity test of TRPC6 inhibitors: effect on mouse TRPC4 | AID 2776 | 42% of 920 active | shares compounds with TRPC6 inh | HEK293 TRPC4/MOR, membrane potential dye fluorescence; channel activated by saturating DAMGO dose | inhibition, % at 10 µM;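 active = compounds whose fluorescence signal differed from control wells by over 3 SD, either direction, in both duplicate plates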
TRPC4 spec: selectivity of TRPC6 inhibitors: effect on mouse TRPC4 | shares compounds with TRPC6 inh | HEK293 TRPC4/mu-opioid, membrane potential fluorescence | activity change, negative = inhibition, % at 10 µM | 61% of 920 active;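 active = rise or fall in signal beyond 3 SD of buffer-only wells in both replicate plates, either sign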;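 also: integrated kinetic ratio of fluorescence range over baseline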
HEK293 MPD ctr 2-1: second check of TRPC6 inhibitor effects in parental HEK293 cells | shares compounds with TRPC6 inh | parental HEK293 membrane potential dye fluorescence; maximal acetylcholine challenge after compound addition | signal change vs control, % at 10 µM | 31% of 920 active;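 active = membrane potential signal moving either way by over 3 SD of the maximum-effect control, in both duplicate plates, meaning non-specific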
HEK293 MPD ctr-1: parental HEK293 nonspecific activity of TRPC6 inhibitors; membrane potential signal change, % at 10 µM; 60% of 920 active; parental HEK293 membrane potential dye fluorescence; shares compounds with TRPC6 inh;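 active = membrane potential signal shifting up or down by more than 3 SD of buffer-only wells, on both duplicate plates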
HEK293 MPD ctr-2: counter-screen for TRPC6 modulators: effect in parental HEK293 cells | AID 488924 | 51% of 2,400 active | membrane potential signal change, % at 10 µM | shares compounds with TRPC6 inh | membrane potential dye fluorescence;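 active = membrane potential signal moves up or down beyond 5 SD from buffer-only wells, on both duplicate plates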
HEK293 MPD ctr 2-2: parental HEK293 nonspecific activity of TRPC6 modulators, second screen; shares compounds with TRPC6 inh; membrane potential dye fluorescence; after compound, maximal acetylcholine stimulation; inhibition, % at 10 µM; 14% of 2,400 active; AID 488926;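 active = membrane potential signal drops by more than 5 SD from the mean control signal, in both duplicate plates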;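 also: plate controls were acetylcholine ECmax control wells for no effect and buffer only wells for full effect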
TRPC4/MOR mod: mouse TRPC4 off-target activity of TRPC6 modulators. percent change from control (negative = decrease, positive = increase), % at 10 µM. 69% of 2,400 active. HEK293 TRPC4/mu-opioid, membrane potential fluorescence. shares compounds with TRPC6 inh;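 active = membrane potential signal moved up or down beyond 5 SD of buffer control wells, in both duplicate plates, actives on both sides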;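 also: plate controls were assay buffer wells for no effect and DAMGO maximal-effect wells for full effect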
TRPC4 ctr inh 2: second check of whether TRPC6 modulators also affect mouse TRPC4; shares compounds with TRPC6 inh; HEK293 TRPC4/mu-opioid, membrane potential dye fluorescence; stimulated with maximal-effect DAMGO; inhibition, % at 10 µM; 55% of 2,400 active; AID 488928;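 active = drop in membrane potential signal beyond 5 SD of the control wells in both duplicate plates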;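 also: TRPC4 counter screen for TRPC6 hits run under conditions tuned for TRPC6 not TRPC4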
TRPC6 inh conf: confirmation of mouse TRPC6 inhibitors | AID 488960 | HEK293-TRPC6, membrane potential dye, ACh-evoked depolarization | 43% of 3,300 active | inhibition, % at 10 µM | shares compounds with TRPC6 inh;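 active = fluorescence ratio falls more than 5 SD below the full-stimulation control mean, in both duplicate runs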;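 also: integrated fluorescence ratio of peak minus minimum over baseline after agonist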
TRPC6 act conf: confirmation of mouse TRPC6 activators; shares compounds with TRPC6 inh; HEK293-TRPC6 membrane potential dye fluorescence, FDSS; activation, % at 10 µM; 11% of 2,800 active;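 active = ratio signal rise beyond 5 SD above unstimulated control wells' mean, seen in both duplicate runs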;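 also: plate controls were buffer EC0 wells for no effect and acetylcholine ECmax response for full effect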
* marks the source's active call; other numbers are inactive results; i = inactive; x = no result shown.

SMILES | TRPC4 PAM | TRPC6 inh | TRPC4 inh | TRPC4 act | TRPC6 activator | HEK293 MPD ctr-2 | HEK293 MPD ctr 2-2 | TRPC4/MOR mod | TRPC4 ctr inh 2 | TRPC6 inh conf | TRPC6 act conf | others
CN1CCN(c2ccc(S(=O)(=O)N3CCCCC3)cc2NC(=O)c2ccc(F)cc2F)CC1 | 16* | -9* | i | i | i | x | x | x | x | i | i | TRPC4 sel inh 2=70%*;TRPC4 spec=i;HEK293 MPD ctr 2-1=278%*;HEK293 MPD ctr-1=0.3%*
CCOc1ccc(Cl)cc1/C=N/O | i | -8.7* | -6* | i | 13* | 104%* | i | 21%* | 41%* | 78%* | 115%*
N=c1oc2ccccc2cc1C(=O)NC1CCCCCC1 | i | i | i | i | i | x | x | x | x | x | x
COc1ccccc1C(=O)NC1CCN(C(=O)Nc2ccc(C)cc2)CC1 | i | i | i | i | i | x | x | x | x | x | x
Fc1cccc(NCc2cn3ccccc3n2)c1 | i | -5.5* | i | i | i | i | i | i | i | i | i
Cc1cccc(N(CC(=O)NC2CCCCC2)C(=O)c2c(C)noc2C)c1 | i | -6* | i | i | i | 118%* | i | 24%* | 30%* | i | x
Cc1nn(C(=O)N2CCOCC2)c(C)c1C | i | -5.5* | i | i | i | i | i | i | i | i | i
Cc1ccc(C(OCC(C)(C)C[N+](C)(C)C)c2ccccc2)cc1 (centres undefined) | i | -8.1* | i | i | i | x | x | x | x | i | i | TRPC4 sel inh 2=i;TRPC4 spec=i;HEK293 MPD ctr 2-1=19%*;HEK293 MPD ctr-1=i
O=C(N/N=C/c1cccnc1)c1ccc([N+](=O)[O-])cc1 | i | -5.3* | i | i | i | -196%* | i | -36%* | 30%* | i | i
Cc1cc(Oc2ccc(-c3ccccc3)cc2)nc(N2CCOCC2)n1 | i | i | i | i | i | x | x | x | x | x | x
CCOC(=O)C1CCN(S(=O)(=O)c2c(C)[nH]c(C)c2C(=O)N2CCCCC2)CC1 | i | i | i | i | i | x | x | x | x | x | x
CCN(CC)CCNC(=O)c1ccc(NC(=O)c2ccc(S(=O)(=O)N3CCCCCC3)cc2)cc1 | i | i | i | i | i | x | x | x | x | x | x
C/C(=N\Nc1nc2ccccc2[nH]1)c1ccc(Cl)s1 | i | i | i | i | i | x | x | x | x | x | x
COc1ccc(S(=O)(=O)N2CCN(Cc3cccc(F)c3)CC2)cc1 | i | i | i | i | i | x | x | x | x | x | x
O=C(NC1CC1)c1c[nH]c2ccc(S(=O)(=O)Nc3cccc(C(F)(F)F)c3)cc2c1=O | i | -5.2* | i | i | i | i | i | i | i | i | x
COc1ccc(OC)c(CN2CCN(C(=O)c3cccc(S(=O)(=O)Nc4ccc(C)cc4)c3)CC2)c1 | i | i | i | i | i | x | x | x | x | x | x
CC(=O)N1CCOc2ccc(S(=O)(=O)N3CC(C)CC(C)C3)cc21 (centres undefined) | i | i | i | i | i | x | x | x | x | x | x
N#C[C@H]1C2OC2c2ccccc2N1C(=O)c1ccccc1 (some centres undefined) | i | i | i | i | i | x | x | x | x | x | x
CCOc1c2ccoc2nc2c(OC)c(OC)ccc12 | i | -5.4* | i | i | i | i | i | i | i | i | x
CC(C)NC(=O)c1cc2ccccc2o1 | i | i | i | i | i | x | x | x | x | x | x
CCOC(=O)c1cnc2c(OC)cccc2c1NCc1cccnc1 | i | -7.5* | i | i | i | x | x | x | x | 83%* | i | TRPC4 sel inh 2=i;TRPC4 spec=i;HEK293 MPD ctr 2-1=-15%*;HEK293 MPD ctr-1=i
CCOc1ccc(Nc2nc(NCC3CCCO3)c3ccccc3n2)cc1 (centres undefined) | i | -9.6* | -5* | i | i | x | x | x | x | i | i | TRPC4 sel inh 2=56%*;TRPC4 spec=-17%*;HEK293 MPD ctr 2-1=i;HEK293 MPD ctr-1=-150%*
Cn1c(=O)c2c(nc(SCCN3CCOCC3)n2Cc2ccccc2Cl)n(C)c1=O | i | i | i | i | i | x | x | x | x | x | x
O=C(NC(=S)N1CCCCC1)C12CC3CC(CC(C3)C1)C2 | i | i | i | i | i | x | x | x | x | x | x
CCOc1ccc2[nH]c3c(N4CCc5ccccc5C4)ncnc3c2c1 | i | -6.5* | i | i | i | i | i | i | 52%* | i | i
CC(C)c1ccc2c(c1)C(N1CCNCC1)Cc1ccc(F)cc1S2 (centres undefined) | i | i | i | i | i | x | x | x | x | x | x
CN(C)c1nc(Nc2ccccc2)nc(N(C)C)n1 | i | i | i | i | i | x | x | x | x | x | x
NCCSc1c(-c2ccc(Cl)cc2)[nH]c2ccccc12 | i | -6.7* | i | 129* | i | x | x | x | x | 69%* | i | TRPC4 sel inh 2=23%*;TRPC4 spec=-12%*;HEK293 MPD ctr 2-1=i;HEK293 MPD ctr-1=-323%*

Source: PubChem (Johns Hopkins Ion Channel Center)
